Experimental data published in ChEMBL document CHEMBL1240389, “In vitro and in vivo activities of the novel anticytomegalovirus compound AIC246” (Antimicrob Agents Chemother, 2010).
Calls of active or inactive are those of the source. The calls are words filed in the database; no cut-off is given here.

Legend:
[1] = test system: Human herpesvirus 5 strain AD169; assay: Antiviral activity against ganciclovir-resistant human cytomegalovirus AD169 UL97 M460I infected in NHDF assessed as inhibition of virus-induced cytopathic effect after 6 to 7 days by giemsa staining; format: functional, organism-based; settings: Human betaherpesvirus 5, UL97 M460I
Method in brief: (§1)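 NHDF cells (1 × 10⁴/well) mixed with cell-free virus (MOI 0.03) or with infected-cell suspension (MOI 0.001 to 0.002). Compound was added from DMSO stocks in 2-fold serial dilutions, final 250 to 0.00005 μM, in duplicates. Plates were incubated 6 to 7 days at 37°C or until 100% CPE in virus control, then fixed and stained with Giemsa/formalin and scored microscopically. EC₅₀ is 50% CPE inhibition versus untreated infected control.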

Human betaherpesvirus 5 [2] = assay: Antiviral activity against 0.1 MOI human cytomegalovirus AD169 infected in NHDF after 7 days by GFP-based fluorescent reduction assay; format: functional, organism-based; settings: Human betaherpesvirus 5, AD169, NHDF, 168 h
Method in brief: (§2)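 NHDF cells (1.5 × 10⁴/well) infected with GFP-expressing HCMV AD169 at the stated MOI (range 0.003 to 1 tested). After adsorption the inoculum was replaced, and compound was added in 3-fold serial dilutions, each at least in duplicate. Cells were incubated 7 days at 37°C, then GFP units were read by CCD camera in PBS. EC₅₀ was taken as the % GFPU reduction versus no-drug control. At least triplicate experiments.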

Human betaherpesvirus 5 [3] = assay: Antiviral activity against human cytomegalovirus AD169 infected in NHDF after 7 days by GFP-based fluorescent reduction assay; format: functional, organism-based; settings: Human betaherpesvirus 5, AD169, NHDF, 168 h
Method in brief: (§3)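 Incubated 7 days at 37°C, medium swapped for PBS, GFP units read by CCD-camera fluorescence imager. EC50/EC90 from % GFPU reduction versus untreated infected wells by nonlinear regression; at least triplicate experiments.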

Human betaherpesvirus 5 [4] = assay: Antiviral activity against human cytomegalovirus Davis xenograft mouse model assessed as reduction of viral load administered via oral gavage QD for 9 days measured post last dose; format: functional; settings: Human betaherpesvirus 5, Davis, 216 h
Method in brief: (§4)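 NOD SCID mice (18 to 25 g) implanted subcutaneously (dorsoscapular) with Gelfoam sponges seeded with 1 × 10⁶ NHDF cells infected with strain Davis (MOI 0.03), bFGF-treated. From 4 h post-transplant, dosed orally by gavage once daily for 9 days in 2% DMSO/0.5% methylcellulose-PBS, 10 ml/kg. Implants then collagenase-digested; recovered cells titrated by plaque assay on NHDF (PFU/ml).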

Human betaherpesvirus 5 [5] = assay: Antiviral activity against 0.3 MOI human cytomegalovirus AD169 infected in NHDF after 7 days by GFP-based fluorescent reduction assay; format: functional, organism-based; settings: Human betaherpesvirus 5, AD169, NHDF, 168 h; method in brief: as §2
Human betaherpesvirus 5 [6] = assay: Antiviral activity against human cytomegalovirus isolate La infected in NHDF assessed as inhibition of virus-induced cytopathic effect after 6 to 7 days by giemsa staining; format: functional, organism-based; settings: Human betaherpesvirus 5, isolate La; method in brief: as §1
Human betaherpesvirus 5 [7] = assay: Antiviral activity against 0.003 MOI human cytomegalovirus AD169 infected in NHDF after 7 days by GFP-based fluorescent reduction assay; format: functional, organism-based; settings: Human betaherpesvirus 5, AD169, NHDF, 168 h; method in brief: as §2
Human betaherpesvirus 5 [8] = assay: Antiviral activity against human cytomegalovirus AD169 infected in NHDF assessed as inhibition of virus replication at 50 nM after 96 hrs by fluorescence assay; format: functional, organism-based
Human betaherpesvirus 5 [9] = assay: Antiviral activity against ganciclovir-resistant human cytomegalovirus isolate 1947R infected in NHDF assessed as inhibition of virus-induced cytopathic effect after 6 to 7 days by giemsa staining; format: functional, organism-based; settings: Human betaherpesvirus 5, isolate 1947R
Method in brief: (§5)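 Cell-associated virus (infected NHDF cells) used as inoculum, at MOI 0.001 to 0.002, mixed with uninfected NHDF (1 × 10⁴ to 3 × 10⁴ cells/well). Compound was added in 2-fold serial dilutions, final 250 to 0.00005 μM, in duplicates. Incubation was 6 to 7 days at 37°C, followed by Giemsa/formalin staining and visual CPE scoring. EC₅₀ is 50% CPE inhibition versus untreated infected control; at least two independent experiments.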

Human betaherpesvirus 5 [10] = assay: Antiviral activity against human cytomegalovirus infected in NHLF after 7 days by GFP-based fluorescent reduction assay; format: functional, organism-based; settings: Human betaherpesvirus 5, 168 h
Method in brief: (§6)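 Fibroblasts of the stated type (1.5 × 10⁴/well) infected with GFP-expressing recombinant AD169 (HCMV-GFP MOI 0.1 or RV-HG MOI 0.2 to 0.5). After adsorption the inoculum was replaced, with 3-fold serial compound dilutions at least in duplicate, and 7 days at 37°C. GFP units were read by CCD camera in PBS. EC₅₀ was derived from GFPU reduction versus untreated infected wells; at least triplicate runs.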

Human betaherpesvirus 5 [11] = assay: Antiviral activity against human cytomegalovirus isolate Ba infected in NHDF assessed as inhibition of virus-induced cytopathic effect after 6 to 7 days by giemsa staining; format: functional, organism-based; settings: Human betaherpesvirus 5, isolate Ba; method in brief: as §1
Human betaherpesvirus 5 [12] = assay: Antiviral activity against human cytomegalovirus infected in human fibroblast assessed as decrease in infectious foci size at 50 nM after 5 days by DAPI staining; format: functional, organism-based
Method in brief: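 Late-stage infected fibroblasts (strictly cell-associated clinical isolate) cocultured with excess uninfected fibroblasts for 5 days with or without 50 nM drug. Methanol-fixed; IE antigen detected by indirect immunofluorescence (mAb E13, Cy3 secondary), nuclei DAPI-counterstained. Quadruplicate; mean infected cells per focus counted.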

Human betaherpesvirus 5 [13] = assay: Antiviral activity against human cytomegalovirus infected in human HS27 cells after 7 days by GFP-based fluorescent reduction assay; format: functional, organism-based; settings: Human betaherpesvirus 5, HS27, 168 h
Method in brief: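 GFP reduction assay run in HS27 foreskin fibroblasts instead of NHDF, infected with AD169-GFP; compounds in 3-fold serial dilutions, 7 days at 37°C, GFP units read by camera-based fluorescence detector after PBS exchange. EC50 from % GFPU reduction versus drug-free infected control; at least triplicate experiments.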

Human betaherpesvirus 5 [14] = assay: Antiviral activity against 0.01 MOI human cytomegalovirus AD169 infected in NHDF after 7 days by GFP-based fluorescent reduction assay; settings: Human betaherpesvirus 5, AD169, NHDF, 168 h
Human betaherpesvirus 5 [15] = assay: Antiviral activity against human cytomegalovirus isolate 472 infected in NHDF assessed as inhibition of virus-induced cytopathic effect after 6 to 7 days by giemsa staining; format: functional, organism-based; settings: Human betaherpesvirus 5, isolate 472, NHDF; method in brief: as §1
Human betaherpesvirus 5 [16] = assay: Antiviral activity against human cytomegalovirus isolate E16415S infected in NHDF assessed as inhibition of virus-induced cytopathic effect after 6 to 7 days by giemsa staining; format: functional, organism-based; settings: Human betaherpesvirus 5, isolate E16415S; method in brief: as §5
Human betaherpesvirus 5 [17] = assay: Antiviral activity against human cytomegalovirus Davis infected in NHDF assessed as inhibition of virus-induced cytopathic effect after 6 to 7 days by giemsa staining; format: functional, organism-based; settings: Human betaherpesvirus 5, Davis; method in brief: as §1
Human betaherpesvirus 5 [18] = assay: Antiviral activity against human cytomegalovirus AD169 infected in NHDF assessed as inhibition of virus replication at 50 nM measured after 24 to 72 hrs of compound wash by fluorescence assay; format: functional, organism-based
Human betaherpesvirus 5 [19] = assay: Antiviral activity against human cytomegalovirus AD169 infected in NHDF assessed as inhibition of virus-induced cytopathic effect after 6 to 7 days by giemsa staining; format: functional, organism-based; settings: Human betaherpesvirus 5, AD169, NHDF; method in brief: as §1
Human betaherpesvirus 5 [20] = assay: Antiviral activity against human cytomegalovirus infected in NHDF after 7 days by GFP-based fluorescent reduction assay; format: functional, organism-based; settings: Human betaherpesvirus 5, NHDF, 168 h; method in brief: as §6
Human betaherpesvirus 5 [21] = assay: Antiviral activity against human cytomegalovirus AD169 infected in NHDF at 50 nM treated after 57 hrs postinfection measured after 7 days by GFP-based fluorescent reduction assay; format: functional, organism-based
Human betaherpesvirus 5 [22] = assay: Antiviral activity against 0.03 MOI human cytomegalovirus AD169 infected in NHDF after 7 days by GFP-based fluorescent reduction assay; format: functional, organism-based; settings: Human betaherpesvirus 5, AD169, NHDF, 168 h; method in brief: as §2
Human betaherpesvirus 5 [23] = assay: Antiviral activity against human cytomegalovirus Davis xenograft mouse model assessed as reduction of viral load at 10 to 100 mg/kg, po QD for 9 days measured post last dose; format: functional, organism-based; method in brief: as §4
Human betaherpesvirus 5 [24] = assay: Antiviral activity against ganciclovir-resistant human cytomegalovirus isolate E17251S infected in NHDF assessed as inhibition of virus-induced cytopathic effect after 6 to 7 days by giemsa staining; format: functional, organism-based; settings: Human betaherpesvirus 5, isolate E17251S; method in brief: as §5
Human betaherpesvirus 5 [25] = assay: Antiviral activity against human cytomegalovirus RV-HG infected in NHDF after 7 days by GFP-based fluorescent reduction assay; format: functional, organism-based; settings: Human betaherpesvirus 5, RV-HG, 168 h; method in brief: as §3
Human betaherpesvirus 5 [26] = assay: Antiviral activity against 1 MOI human cytomegalovirus AD169 infected in NHDF after 7 days by GFP-based fluorescent reduction assay; format: functional, organism-based; settings: Human betaherpesvirus 5, AD169, NHDF, 168 h
Method in brief: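 NHDF cells (1.5 × 10⁴/well) infected with GFP-expressing HCMV AD169 at increasing MOI (0.003 to 1); after adsorption inoculum replaced, compound added in serial 3-fold dilutions, at least duplicate. 7 days at 37°C, medium swapped for PBS, GFP units read by CCD camera. EC₅₀ = 50% GFPU reduction versus no-drug virus control by nonlinear regression; at least triplicate experiments.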

Human betaherpesvirus 5 [27] = assay: Antiviral activity against human cytomegalovirus AD169 infected in NHDF at 10 times EC50 treated postinfection and measured after 7 days by GFP-based fluorescent reduction assay
Human betaherpesvirus 5 [28] = assay: Antiviral activity against human cytomegalovirus infected in HEL299 cells after 7 days by GFP-based fluorescent reduction assay; format: functional, organism-based; settings: Human betaherpesvirus 5, HEL 299, 168 h; method in brief: as §6
Human betaherpesvirus 5 [29] = assay: Antiviral activity against human cytomegalovirus infected in human MRC5 cells after 7 days by GFP-based fluorescent reduction assay; format: functional, organism-based; settings: Human betaherpesvirus 5, MRC5, 168 h
Method in brief: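 MRC5 fibroblasts (1.5 × 10⁴/well) infected with GFP-expressing HCMV AD169; inoculum removed after adsorption, compound in serial 3-fold dilutions, at least duplicate. 7 days at 37°C, then PBS and GFP units read by CCD camera. EC₅₀ = 50% GFPU reduction versus no-drug virus control by nonlinear regression; mean ± SD of independent experiments.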

Human betaherpesvirus 5 [30] = assay: Antiviral activity against human cytomegalovirus isolate Se infected in NHDF assessed as inhibition of virus-induced cytopathic effect after 6 to 7 days by giemsa staining; format: functional, organism-based; settings: Human betaherpesvirus 5, isolate Se; method in brief: as §1

Work on `COc1cccc(N2CCN(C3=Nc4c(F)cccc4[C@H](CC(=O)O)N3c3cc(C(F)(F)F)ccc3OC)CC2)c1` [LETERMOVIR] yielded an EC50 [1] of 3.9 nM, an EC50 (Human betaherpesvirus 5 [2]) of 3.4 nM and an EC50 (Human betaherpesvirus 5 [3]) of 3.8 nM. For the same compound, the EC90 (Human betaherpesvirus 5 [3]) was 5.1 nM, the ED50 (Human betaherpesvirus 5 [4]) was 3 mg/kg/day and the ED90 (Human betaherpesvirus 5 [4]) was 8 mg/kg/day. The EC50 (Human betaherpesvirus 5 [5]) was 3.6 nM, the EC50 (Human betaherpesvirus 5 [6]) was 3.4 nM and the EC50 (Human betaherpesvirus 5 [7]) was 1.3 nM. For the same compound, the Activity (Human betaherpesvirus 5 [8]) was “Active”, the EC50 (Human betaherpesvirus 5 [9]) was 2.3 nM and the EC50 (Human betaherpesvirus 5 [10]) was 5 nM. The EC50 (Human betaherpesvirus 5 [11]) was 5.8 nM, the Activity (Human betaherpesvirus 5 [12]) was “Active” and the EC50 (Human betaherpesvirus 5 [13]) was 5.6 nM. It also gave an EC50 (Human betaherpesvirus 5 [14]) of 1.5 nM, an EC50 (Human betaherpesvirus 5 [15]) of 1.8 nM and an EC50 (Human betaherpesvirus 5 [16]) of 2.6 nM. For the same compound, the EC50 (Human betaherpesvirus 5 [17]) was 4 nM, the Activity (Human betaherpesvirus 5 [18]) was “Active” and the EC50 (Human betaherpesvirus 5 [19]) was 5 nM. The EC50 (Human betaherpesvirus 5 [20]) was 3.5 nM, the Activity (Human betaherpesvirus 5 [21]) was “inactive” and the EC50 (Human betaherpesvirus 5 [22]) was 2.9 nM. For the same compound, the inhibition (Human betaherpesvirus 5 [23]) was “Active”, the EC50 (Human betaherpesvirus 5 [24]) was 6.1 nM and the EC50 (Human betaherpesvirus 5 [25]) was 4.9 nM. The EC90 (Human betaherpesvirus 5 [25]) was 7.1 nM, the EC50 (Human betaherpesvirus 5 [26]) was 4.2 nM and the Activity (Human betaherpesvirus 5 [27]) was “Active”. The EC50 (Human betaherpesvirus 5 [28]) was 3.5 nM, the EC50 (Human betaherpesvirus 5 [29]) was 4.5 nM and the EC50 (Human betaherpesvirus 5 [30]) was 3.1 nM.
With `CC(C)[C@H](N)C(=O)OCC(CO)OCn1cnc2c(=O)[nH]c(N)nc21` (stereo partly specified) [VALGANCICLOVIR] the ED50 (Human betaherpesvirus 5 [4]) was 16 mg/kg/day, the ED90 (Human betaherpesvirus 5 [4]) was > 100 mg/kg/day and the inhibition (Human betaherpesvirus 5 [23]) was “Active”.
